The text below walks through data of ChEMBL document CHEMBL4014309, “Development of an Acrylate Derivative Targeting the NLRP3 Inflammasome for the Treatment of Inflammatory Bowel Disease” (J Med Chem, 2017).

≈ marks a conversion by molar mass, not a printed value. Calls of active or inactive are those of the source. The rule behind the calls is not given here.

Data set [1] can be described thus: Solubility of the compound in PBS at 1.56 mg […] and pH 7.4 after 24 hrs by UHPLC-MS analysis. Format: physicochemical.
Data set [2] concerns the target NACHT, LRR and PYD domains-containing protein 3 (Mus musculus) (UniProt Q8R4B8). As to the kind of experiment: Inhibition of NLRP3 inflammasome in LPS-primed C57BL/6 mouse bone marrow derived macrophages assessed as reduction in nigericin-induced caspase-1 activation at 10 to 100 uM preincubated for 1 hr followed by stimulation with nigericin measured after 30 mins by Western blot analysis. For orientation: In western blotting, separated proteins are transferred to a membrane and probed.

Another data set has as its system Duodenum. As to the kind of experiment: Drug metabolism in Sprague-Dawley rat duodenum assessed as 2-(2-chlorobenzyl)acrylic acid level at 12.5 mg as suspension in olive oil measured after 2 hrs by UHPLC-MS analysis. To be noted: in vivo. Format: ADME, tissue-based.
In a further data set the test system is Liver. As to the kind of experiment: Drug metabolism in Sprague-Dawley rat liver microsomes assessed as formation of 2-(2-chlorobenzyl)acrylic acid at 100 uM up to 2 hrs in absence of NADPH by UHPLC-MS analysis. Format: ADME, microsome. Background: Liver microsomes are a subcellular fraction often used to study metabolism.
For data set [3], the system named is Rattus norvegicus. As to the kind of experiment: Antiinflammatory activity in DNBS-induced Sprague-Dawley rat colitis model assessed as DNBS-induced decrease in colonic length at 12.5 mg/kg/day, ig administered as suspension in olive oil for 6 days simulatneously with 6 days of DNBS-challenge (reference value: -34.4%). More on the design: scale not given: the % may be the effect or the level left. Format: functional.

Data set [4] has as its target NACHT, LRR and PYD domains-containing protein 3 (Homo sapiens) (UniProt Q96P20). As to the kind of experiment: Inhibition of NLRP3 in PMA-differentiated and LPS-primed human THP1 cells assessed as decrease in ATP-induced pyroptosis measured as LDH activity at 10 uM preincubated for 1 hr followed by ATP addition measured after 1 hr by colorimetric assay relative to control. In outline:
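THP-1 cells were PMA-differentiated and LPS-primed, then pretreated with vehicle or compound (10 µM, 1 h). Pyroptosis was triggered with ATP (5 mM). LDH in supernatant was measured colorimetrically 1 h after ATP and expressed as percent decrease versus vehicle, mean ± SEM of ≥3 experiments.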

In data set [5] the test system is Rattus norvegicus. As to the kind of experiment: Antiinflammatory activity in DNBS-induced Sprague-Dawley rat colitis model assessed as DNBS-induced macroscopic damage score at 25 mg/kg/day, ig administered as suspension in olive oil for 6 days simulatneously with 6 days of DNBS-challenge (reference value: 8.6 +/- 0.6). Format: functional.
The nature of data set [6]: Stability of the compound in simulated gastric fluid at 1.56 mg as suspension in olive oil and pH 2 after 2 hrs by UHPLC-MS analysis. In outline: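 1.56 mg suspended in 100 µL olive oil, mixed with 100 µL SGF (pH 2, pepsin 3.2 mg/mL) for 2 h at 37 °C with shaking. Then 200 µL SIF (pH 7, pancreatin 2 mg/mL) was added for a further 2 h. Dedicated samples at 0, 30, 60 and 120 min were extracted with acetonitrile and analysed by UHPLC-MS. ≥3 repeats.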

Data set [7] addresses NACHT, LRR and PYD domains-containing protein 3 (Mus musculus) (UniProt Q8R4B8). As to the kind of experiment: Inhibition of NLRP3 in C57BL/6 mouse bone marrow derived macrophages assessed as reduction in LPS-induced IL-1beta gene expression at 10 to 100 uM preincubated for 30 mins followed by LPS stimulation measured after 4 hrs by qRT-PCR analysis. In outline:
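C57BL/6 bone marrow macrophages, differentiated with 20% L-cell medium, were preincubated with compound for 30 min. They were then left untreated or given LPS (1 ng/mL, 4 h). Tnfa, Il6 and Il1b expression was measured by quantitative RT-PCR as 2^-ΔΔCt.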

Data set [8] in a line: Cysteamine reactivity in PBS assessed as free compound level at pH 7.4 measured after 60 mins by DTNB reagent based RP-UHPLC analysis. In outline:
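The compound was reacted with excess cysteamine in pH 7.4 phosphate buffer with CH3CN cosolvent at 37 °C. Remaining compound was followed by UHPLC over 4 h, sampled at 30 min, 60 min and 4 h, and expressed as percent of starting concentration.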

Data set [9] has as its target NACHT, LRR and PYD domains-containing protein 3 (Mus musculus) (UniProt Q8R4B8). As to the kind of experiment: Inhibition of NLRP3 inflammasome in LPS-primed C57BL/6 mouse bone marrow derived macrophages assessed as reduction in nigericin-induced IL-1beta production at 10 uM preincubated for 1 hr followed by stimulation with nigericin measured after 30 mins by ELISA. In outline: (§1)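 Bone marrow macrophages from C57BL/6 mice, differentiated with 20% L-cell medium, primed with LPS (1 µg/mL, 3 h). Test agent or vehicle was added for 1 h, then ATP (5 mM, 30 min) or nigericin (10 µM, 30 min). IL-1β in the medium was measured by ELISA. LDH in the medium was measured colorimetrically as % of total cellular LDH.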

Data set [10] deals with Rattus norvegicus. As to the kind of experiment: Antiinflammatory activity in DNBS-induced Sprague-Dawley rat colitis model assessed as DNBS-induced decrease in colonic length at 50 mg/kg/day, ig administered as suspension in olive oil for 6 days simulatneously with 6 days of DNBS-challenge (reference value: -34.4%). The format is functional. Further details: scale not given: the % may be the effect or the level left.

The test system of data set [11] is Rattus norvegicus. As to the kind of experiment: Antiinflammatory activity in DNBS-induced Sprague-Dawley rat colitis model assessed as DNBS-induced macroscopic damage score at 12.5 mg/kg/day, ig administered as suspension in olive oil for 6 days simulatneously with 6 days of DNBS-challenge (reference value: 8.6 +/- 0.6). Format: functional.
Data set [12] concerns the target NACHT, LRR and PYD domains-containing protein 3 (Mus musculus) (UniProt Q8R4B8). As to the kind of experiment: Inhibition of NLRP3 inflammasome in LPS-primed C57BL/6 mouse bone marrow derived macrophages assessed as reduction in nigericin-induced pyroptosis at 10 to 100 uM preincubated for 1 hr followed by stimulation with ATP measured after 30 mins by LDH release assay. In outline: as §1
(LDH leaks from cells whose membrane has failed.)

The subject of data set [13] is Rattus norvegicus. As to the kind of experiment: Antiinflammatory activity in DNBS-induced Sprague-Dawley rat colitis model assessed as reduction in DNBS-induced spleen weight increase by measuring increase in spleen weight at 12.5 mg/kg/day, ig administered as suspension in olive oil for 6 days simulatneously with 6 days of DNBS-challenge measured daily during compound dosing (reference value: 39.3%). More on the design: scale not given: the % may be the effect or the level left. Format: functional. In outline:
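Spleen weight was used as an index of systemic inflammation. Rats had intrarectal DNBS (15 mg/0.25 mL 50% ethanol) and 6 days of intragastric dosing: 1 mg/kg/day in 1% methylcellulose, or 12.5–50 mg/kg/day in 0.2 mL olive oil. The spleen was weighed at sacrifice and expressed as percent increase versus control, n = 10.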

The target of data set [14] is NACHT, LRR and PYD domains-containing protein 3 (Mus musculus) (UniProt Q8R4B8). As to the kind of experiment: Inhibition of NLRP3 inflammasome in LPS-primed C57BL/6 mouse bone marrow derived macrophages assessed as reduction in ATP-induced pyroptosis at 10 to 100 uM preincubated for 1 hr followed by stimulation with ATP measured after 30 mins by LDH release assay. In outline: as §1
NACHT, LRR and PYD domains-containing protein 3 (Mus musculus), sequence (Q8R4B8 whole entry, the tested form may be a part): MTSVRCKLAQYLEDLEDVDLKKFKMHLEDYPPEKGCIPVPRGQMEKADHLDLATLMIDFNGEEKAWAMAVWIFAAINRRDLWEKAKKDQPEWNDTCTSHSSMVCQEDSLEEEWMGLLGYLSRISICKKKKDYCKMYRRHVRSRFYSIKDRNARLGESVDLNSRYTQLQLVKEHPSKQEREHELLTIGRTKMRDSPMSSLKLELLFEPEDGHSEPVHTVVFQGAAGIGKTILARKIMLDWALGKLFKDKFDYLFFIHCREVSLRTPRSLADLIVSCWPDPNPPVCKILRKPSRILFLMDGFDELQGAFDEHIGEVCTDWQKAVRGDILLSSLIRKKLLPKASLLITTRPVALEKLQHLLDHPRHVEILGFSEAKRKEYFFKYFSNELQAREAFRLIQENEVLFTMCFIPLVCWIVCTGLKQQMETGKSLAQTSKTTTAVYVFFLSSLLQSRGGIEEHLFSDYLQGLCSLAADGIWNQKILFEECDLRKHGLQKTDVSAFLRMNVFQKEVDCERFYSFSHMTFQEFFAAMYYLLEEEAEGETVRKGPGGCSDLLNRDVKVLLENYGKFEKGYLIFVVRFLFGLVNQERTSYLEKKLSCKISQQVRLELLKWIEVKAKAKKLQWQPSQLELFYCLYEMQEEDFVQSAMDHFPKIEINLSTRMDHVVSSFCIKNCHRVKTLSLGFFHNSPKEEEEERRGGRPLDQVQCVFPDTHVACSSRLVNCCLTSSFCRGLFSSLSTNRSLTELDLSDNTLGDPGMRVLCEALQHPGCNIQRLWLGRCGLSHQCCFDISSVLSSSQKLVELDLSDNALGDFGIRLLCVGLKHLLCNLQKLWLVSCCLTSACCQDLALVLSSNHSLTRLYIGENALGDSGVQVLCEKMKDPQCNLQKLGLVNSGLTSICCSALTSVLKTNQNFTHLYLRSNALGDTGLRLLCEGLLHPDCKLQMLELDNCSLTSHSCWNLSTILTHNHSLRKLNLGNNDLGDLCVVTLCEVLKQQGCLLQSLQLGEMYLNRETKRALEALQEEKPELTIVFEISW

Data set [15] can be described thus: Cytotoxicity against human THP1 cells assessed as reduction in cell viability after 72 hrs by MTT assay. Format: cell-based. To be noted: THP-1 cells, read-out: TC50. The method in brief: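 Human THP-1 cells were exposed to 0.1–100 µM for 72 h, and viability was read by MTT. TC50 is the concentration that cuts viability by 50%; percent viable cells at 100 µM is also reported. Mean ± SEM of ≥3 experiments.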

The test system of data set [16] is Rattus norvegicus. As to the kind of experiment: Anti-inflammatory activity in DNBS-induced Sprague-Dawley rat colitis model assessed as DNBS-induced IL-1beta levels in colon at 50 mg/kg/day, ig for 6 days simulatneously with 6 days of DNBS-challenge by ELISA (reference value: 22.3 +/- 2.9 ng/mg). The format is functional.

NACHT, LRR and PYD domains-containing protein 3 (Homo sapiens), sequence (Q96P20 whole entry, the tested form may be a part): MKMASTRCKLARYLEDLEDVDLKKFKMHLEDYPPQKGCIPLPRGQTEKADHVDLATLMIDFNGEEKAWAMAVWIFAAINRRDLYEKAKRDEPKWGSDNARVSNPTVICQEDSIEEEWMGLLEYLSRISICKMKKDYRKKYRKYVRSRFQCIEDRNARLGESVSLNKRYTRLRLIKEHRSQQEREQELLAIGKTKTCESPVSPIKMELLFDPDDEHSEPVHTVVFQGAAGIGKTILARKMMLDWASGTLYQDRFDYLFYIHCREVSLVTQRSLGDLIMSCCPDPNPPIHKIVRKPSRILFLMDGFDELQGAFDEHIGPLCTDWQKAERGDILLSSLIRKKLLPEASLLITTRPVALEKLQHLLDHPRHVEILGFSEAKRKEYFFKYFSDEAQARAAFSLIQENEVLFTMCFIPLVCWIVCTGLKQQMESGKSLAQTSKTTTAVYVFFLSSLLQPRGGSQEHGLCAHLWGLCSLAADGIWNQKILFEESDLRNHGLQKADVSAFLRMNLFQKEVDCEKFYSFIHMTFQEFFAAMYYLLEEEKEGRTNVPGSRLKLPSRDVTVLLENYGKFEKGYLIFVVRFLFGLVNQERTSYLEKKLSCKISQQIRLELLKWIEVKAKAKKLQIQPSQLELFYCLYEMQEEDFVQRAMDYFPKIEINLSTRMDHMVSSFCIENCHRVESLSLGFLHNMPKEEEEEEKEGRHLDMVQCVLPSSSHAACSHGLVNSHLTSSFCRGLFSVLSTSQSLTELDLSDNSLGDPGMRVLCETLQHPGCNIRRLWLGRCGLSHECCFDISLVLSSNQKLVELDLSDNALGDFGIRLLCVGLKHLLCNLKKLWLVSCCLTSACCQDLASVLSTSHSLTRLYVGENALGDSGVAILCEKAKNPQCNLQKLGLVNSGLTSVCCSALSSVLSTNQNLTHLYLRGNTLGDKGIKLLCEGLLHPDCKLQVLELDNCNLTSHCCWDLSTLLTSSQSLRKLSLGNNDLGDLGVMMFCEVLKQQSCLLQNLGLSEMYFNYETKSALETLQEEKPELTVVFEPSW

What is called solubility is the dissolved amount per volume that the medium holds. The inhibition is how much of the control response was suppressed. For the compound `C=C(Cc1ccccc1Cl)C(=O)OCC`, in [1], the solubility at 24 h is 6 µg/mL (≈ 26.7 µM). The inhibition entry in data set [2], in [7], in data set [9], in data set [12] and in data set [14] was “Active” in each case. In addition, the Drug metabolism result with Duodenum and with Liver was “Metabolite_Detected” each time. For the same compound, the Activity in the data set on Rattus norvegicus [3] is reported as -19%; in the data set on Rattus norvegicus [10] it was -8%; in the data set on Rattus norvegicus [13], 2.2%; in the data set on Rattus norvegicus [16], 6.6 ng/mg. In data set [4], the inhibition was determined as 33.6%. Besides, the Activity_index in the data set with Rattus norvegicus [5] is 3.1; in the data set with Rattus norvegicus [11], 4.7. Moreover, the Stability in [6] is more than 99.5%; in data set [8], 83.3%. Also, the CC50 at 72 h in [15] was more than 100 µM.
